High-throughput results: PubChem, several laboratories
Shown are actives, neighbours in structure and some others; about 1.3% of the full set was active somewhere.
CendR NRP1 mod = NRP-1/CendR interaction modulation; inhibition, % at 25 µM; O14786; AID 602438; 0.85% of 360,000 active; FAM-RPARPAR peptide binding to NRP-1, fluorescence polarization;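 active = inhibition or corrected inhibition above about 18%, plus a signal ratio from 0.5 to 1.5, limit read from the data, passing the limit was not always enough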
aDG glyco act = increases alpha dystroglycan glycosylation; Pro5-aDG cells, alpha-DG glycosylation AlphaScreen (IIH6); 0% Pro5, 100% B10-LARGE cell signal; activation, % at 10 µM; 0.22% of 360,000 active;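 active = activation of at least 8% versus controls, or a plate z-score of at least 8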;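 note: Pro5 are CHO cells carrying HIG-tagged alpha-DG that lacks glycosylation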
Tn7 DDE FP = disrupts Tn7 cyclic peptide binding to fibrin D-Dimer-E complex; 0.13% of 370,000 active; FP displacement of FITC-Tn7 peptide from fibrin DD(E); 0% = median of compound wells per plate; inhibition, % at 8.3 µM; P02675;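 active = inhibition above the mean of compounds falling within the control limits plus 3 SD of them, cut at about 14% in these data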;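 note: 0% = plate median of compound wells and 100% = 10 µM Aha-Tn7 peptide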
Target sequence (P02675 whole entry, looked up): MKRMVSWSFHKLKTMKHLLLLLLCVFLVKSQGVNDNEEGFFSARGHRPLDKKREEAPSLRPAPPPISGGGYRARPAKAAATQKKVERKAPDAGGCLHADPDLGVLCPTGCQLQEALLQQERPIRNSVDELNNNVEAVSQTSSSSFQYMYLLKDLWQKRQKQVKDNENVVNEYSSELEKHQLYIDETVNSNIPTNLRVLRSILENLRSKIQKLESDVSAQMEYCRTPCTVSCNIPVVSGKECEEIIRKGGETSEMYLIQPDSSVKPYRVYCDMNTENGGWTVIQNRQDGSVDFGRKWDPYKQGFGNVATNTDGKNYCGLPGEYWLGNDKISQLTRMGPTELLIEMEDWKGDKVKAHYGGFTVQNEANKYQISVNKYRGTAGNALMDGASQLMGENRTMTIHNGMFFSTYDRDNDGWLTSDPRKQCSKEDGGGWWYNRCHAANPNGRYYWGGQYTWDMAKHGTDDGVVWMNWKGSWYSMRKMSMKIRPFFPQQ
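Assay system: Human fibrin DD(E) protein | Medium: Tris buffer with calcium and detergent, pH 7.8 | Reagent: 0.1 µM fluorescent Tn7 | Compound dosing: Single point at 8.3 µM | Times: 10 min preincubation, 3 h with tracer, room temperature | Detection: Fluorescence polarization of the labelled Tn7 tracer | Controls: Aha-Tn7 high control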
DDE Tn6 FP inh = DD(E)-Tn6 binding inhibition, primary FP screen. P02675. Fibrin DD(E) TRITC-Tn6 fluorescence polarization displacement. inhibition, % at 8.3 µM. 0.21% of 370,000 active. AID 720509;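 active = inhibition above a per-campaign cutoff: mean of compounds within control limits plus 3 SD, cut at about 15% in these data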;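 note: 0% = median of all compound wells on the plate and 100% = blocking peptide control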
The depositor's hits bear a star; nt = no result given.

SMILES	CendR NRP1 mod	aDG glyco act	Tn7 DDE FP	DDE Tn6 FP inh
COc1ccc(NC(=O)c2nc[nH]c2C(=O)N2CCC(C)CC2)cc1	25*	0	-3	-3
c1coc(-c2nc3c4ccccc4ccn3c2Cc2ccsc2)c1	nt	nt	-7	-5
CCn1c(SC(C)C(=O)NC2CCCc3ccccc32)nnc1-c1cccs1 (configuration not stated)	34*	0	0	0
Nc1ccc2ccccc2c1[N+](=O)[O-]	4	0	2	1
Cc1noc(C)c1S(=O)(=O)N(C)C[C@H]1OCCCC[C@@H](C)Oc2ccc(NS(=O)(=O)c3cn(C)cn3)cc2C(=O)N([C@H](C)CO)C[C@@H]1C	26*	0	-3	-6
COc1ccc(-c2csc(C(O)c3ccc(F)c(F)c3)n2)cn1 (configuration not stated)	21*	0	2	1
O=C(NCCCN1CCCCCC1)c1ccc(CS(=O)(=O)Cc2ccccc2F)o1	30*	0	-6	0
O=C(COc1cc(Cl)c(Cl)cc1Cl)Nc1ccc([N+](=O)[O-])cc1Cl	24*	0	-5	4
Cc1cccc(-c2cc(C(=O)Nc3c(C)n(C)n(-c4ccccc4)c3=O)c3ccccc3n2)c1	33*	-1	-6	-1
O=C(COc1ccc2c(-c3ccccc3)cc(=O)oc2c1)N1C[C@H]2C[C@@H](C1)c1cccc(=O)n1C2	-5	0	0	1
O=C(Nc1ccc(Cl)cc1)C1Cc2c(-c3ccc(Cl)cc3)ccnc2O1 (configuration not stated)	11	0	6	1
C[C@H](NC(=O)c1nc[nH]c1C(=O)NCc1ccc(CNC(=O)OC(C)(C)C)cc1)C(=O)OCc1ccccc1	6	0	5	0
Cc1cc(S(=O)(=O)NCC(c2ccc3c(c2)OCO3)N2CCOCC2)ccc1F (configuration not stated)	24*	0	8	0
C=C1CCN([C@@H](CC(C)C)C(=O)O)S(=O)(=O)c2ccccc21	25*	0	-4	4
O=S(=O)(NC(=NC1CCCCC1)c1ccccc1)c1ccccc1	-3	0	-3	-4
CN(C)/C=C/c1c([N+](=O)[O-])c2ccc(O)cc2n1-c1ccccc1	33*	0	0	3
Cc1ccc(NC(=O)c2cc(N3C(=O)C4CCCCC4C3=O)ccc2N2CCOCC2)cc1 (configuration not stated)	25*	0	0	-6
C[C@H](CO)N1C[C@H](C)[C@@H](CN(C)S(C)(=O)=O)Oc2ccc(NC(=O)NC3CCCCC3)cc2C1=O	31*	0	2	-3
Cc1ccccc1S(=O)(=O)N1C(c2ccc(Cl)cc2)CC=C(C(=O)O)C1c1cccc(Cl)c1 (configuration not stated)	-26	0	-2	0
Cc1ccc(C(=O)CNc2ccc(C)c(Cl)c2)cc1	30*	0	-3	-4
Cc1ccc(N=C2NC(=O)/C(=C\c3ccsc3)S2)c(C)c1	26*	0	5	-10
CCN(c1cccc(C)c1)S(=O)(=O)c1ccc(-n2cccn2)cc1	22*	0	4	-10
COc1cccc(-c2cnc3c(c2)C(=O)N([C@H](C)CO)C[C@@H](C)[C@H](CN(C)C(=O)Nc2ccccc2F)O3)c1	-7	0	3	-12
O=C(COC(=O)c1ccco1)Nc1ccc([N+](=O)[O-])cc1Cl	-6	0	-4	-3
CCC(=O)Nc1nc(C)c(Oc2ccccc2)c(=O)[nH]1	24*	0	8	6
SMILES	CendR NRP1 mod	aDG glyco act	Tn7 DDE FP	DDE Tn6 FP inh
COCCCNC(=S)NC1CC2CCC(C1)N2Cc1ccccc1 (configuration not stated)	48*	2	10	-5
COC(=O)c1ccc(CN2C(=O)[C@]3(OCCC=C[C@H]3C)c3cc(OC)ccc32)cc1	nt	nt	5	-3
Cc1cccc(OCCn2c(-c3ccco3)nc3ccccc32)c1	28*	1	-6	3
O=C(O)CSCC(=O)Nc1ccc(S(=O)(=O)N2CCCCC2)cc1	4	0	4	4
C[C@H](NC(=O)c1nc[nH]c1C(=O)NCc1ccccc1)c1ccccc1	13	0	-5	-2
CC(=O)Nc1ccc(-c2ccnc3c2CC(C(=O)Nc2cccnc2)O3)cc1 (configuration not stated)	27*	0	-4	-2
Oc1ccc(/C=N/N2CCN(C3c4ccccc4-c4ccccc43)CC2)cc1	21*	0	0	-3
CCOC(=O)c1ccccc1S(=O)(=O)N1CCN(c2nc(-c3cccs3)nc3ccccc23)CC1	nt	nt	-1	-2
O=C1/C(=N\S(=O)(=O)c2cccs2)C([n+]2ccc(CCCc3ccccc3)cc2)=C([O-])c2ccccc21	7	1	1	1
O=C(O)c1ccccc1NS(=O)(=O)c1ccc(NNC(=S)Nc2ccc(OC(F)F)cc2)c([N+](=O)[O-])c1	26*	0	3	-19
COc1cc(C(=O)N2CCN(c3ccc([N+](=O)[O-])cc3)CC2)ccc1OCc1c(C)noc1C	19*	0	-3	-11
CCCCOCCCNC(=O)C[C@@H]1C[C@@]2(C(=O)OC)CC(C)(C)CC=C2N(Cc2cccc3ccccc23)C1=O	2	0	-3	9
O=C(CSc1cccc2cccnc12)N/N=C/c1ccc(F)cc1	36*	0	-1	3
COc1ccc(NC(=O)C2Cc3c(-c4cccc(C(N)=O)c4)ccnc3O2)cc1 (configuration not stated)	-1	0	4	0
c1ccc(CN2CCN(c3cnc4ccccc4n3)CC2)cc1	9	0	-9	-4
CN1C2=N[C@@H](c3ccc4c(c3)OCO4)CC(=O)N2/C(=C\c2ccccc2)[C@@H]1c1ccccc1	nt	nt	2	-3
O=C(OCc1ccccc1)N1Cc2ccnnc2CC1c1ccccc1Br (configuration not stated)	-3	0	1	-1
Cc1ccc(S(=O)(=O)N2C[C@H]3C(=O)C[C@@H](c4ccccc4)N(S(=O)(=O)c4ccc(C)cc4)[C@H]3C[C@H]2c2ccccc2Cl)cc1	10	0	3	1
C[C@@H]1CN([C@H](C)CO)C(=O)c2cc(NC(=O)Nc3ccc(C(F)(F)F)cc3)ccc2O[C@H]1CN(C)S(=O)(=O)c1ccc(Cl)cc1	-15	1	0	44*
COC(=O)c1cc2c(c3c4cc(F)ccc4n(S(=O)(=O)c4ccc(C)cc4)c13)C(=O)N(Cc1ccccc1)C2	nt	nt	2	0
CC1CCN(CCCNC(=O)c2ccc(CS(=O)(=O)Cc3ccccc3F)o2)CC1	-15	-1	-4	3
CCOC(=O)c1sc(N(Cc2ccccc2)C(=O)COC(=O)c2ccccc2O)nc1C	8	0	1	-5
CN1CCN(S(=O)(=O)c2ccc(NC(=O)Nc3cccc(Cl)c3)cc2)CC1	27*	1	3	-15
C=CC(=O)NC1CCCCN(C)C1=O (configuration not stated)	nt	nt	-2	-1
O=C(CN1CCN(Cc2ccccc2Cl)CC1)N/N=C\c1ccccc1F	nt	nt	-1	2
CCCCc1cc(=O)oc2c(CN3CCN(C)CC3)c(O)ccc12	0	0	-9	-2
Cc1c(Cl)c(C(F)(F)F)nn1CC(=O)N1CCSCC1	48*	0	8	1
CN(C)c1ccc(N(C)C)c(C(O)(c2ccccc2)c2ccccc2)c1	nt	nt	-1	-6
